Test results from ChEMBL document CHEMBL3526127, “Absorption, elimination, and metabolism of CS-1036, a novel α-amylase inhibitor in rats and monkeys, and the relationship between gastrointestinal distribution and suppression of glucose absorption” (Drug Metab Dispos, 2013).
Blank lines part the entries; values can stand above or below the molecule they belong to.

What was measured:
[1] = Oral bioavailability in F344 rat at 1 mg/kg administered as single dose by LC-MS/MS method; format: ADME, organism-based; conditions: in vivo
In short: (§1)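 Male F344 rats (146–185 g) and male cynomolgus monkeys (3.48–4.29 kg), n = 4 each, fasted overnight, received single iv or oral doses of 0.3, 1.0, 3.0 or 10.0 mg/kg. Monkeys had 2-week washouts between doses. Plasma was sampled to 48 h and assayed by LC-MS/MS with deuterated internal standard. Noncompartmental analysis: tmax observed; t1/2 by regression on ≥3 terminal log points; Vss = dose·AUMC/(AUC0–inf)²; Foral = oral/iv AUC0–inf at the same dose.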

[2] = AUClast in cynomolgus monkey at 0.3 mg/kg, po administered as single dose by LC-MS/MS method; format: ADME, organism-based, Macaca fascicularis; design: dose 0.3 mg/kg, route oral, time 0 - last; conditions: plasma
In short: (§2)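 Fasted male F344 rats (146–185 g) or male cynomolgus monkeys (3.48–4.29 kg), n = 4 per dose, given single iv or oral dose of 0.3, 1.0, 3.0 or 10.0 mg/kg; monkeys dosed with 2-week washouts. Blood sampled to 48 h; plasma stored frozen. LC-MS/MS with deuterated internal standard. Noncompartmental analysis: AUClast by trapezoidal rule; AUC0–inf = AUClast + Ctz/terminal rate constant; mean ± S.D.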

[3] = Clearance in F344 rat at 0.3 mg/kg, iv administered as single dose by LC-MS/MS method; format: ADME, organism-based; design: dose 0.3 mg/kg, route intravenous; conditions: in vivo
In short: (§3)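 Fasted male F344 rats (146–185 g) and male cynomolgus monkeys (3.48–4.29 kg), n = 4 each, received a single iv dose; monkeys had 2-week washouts between doses. Blood was sampled up to 48 h and plasma stored at […]. Plasma parent was quantified by LC-MS/MS with a deuterated internal standard. CL = dose/AUC0–inf by noncompartmental analysis; mean ± S.D.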

[4] = Half life in F344 rat at 0.3 mg/kg, iv administered as single dose by LC-MS/MS method; format: ADME, organism-based; design: dose 0.3 mg/kg, route intravenous; conditions: in vivo
In short: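 Fasted male F344 rats (146–185 g, n = 4 per dose) received single i.v. CS-1036. Plasma was sampled up to 48 h and analysed by LC-MS/MS. t1/2 came from noncompartmental regression of three or more log-transformed terminal-phase points. Mean ± S.D.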

[5] = Clearance in cynomolgus monkey at 1 mg/kg, iv administered as single dose by LC-MS/MS method; format: ADME, organism-based, Macaca fascicularis; design: dose 1 mg/kg, route intravenous; conditions: in vivo; in short: as §3
[6] = Clearance in cynomolgus monkey at 0.3 mg/kg, iv administered as single dose by LC-MS/MS method; format: ADME, organism-based, Macaca fascicularis; design: dose 0.3 mg/kg, route intravenous; conditions: in vivo; in short: as §3
[7] = AUC (0 to infinity) in F344 rat at 1 mg/kg, iv administered as single dose by LC-MS/MS method; format: ADME, organism-based; design: time infinity, dose 1 mg/kg, route intravenous; conditions: plasma; in short: as §2
[8] = Oral bioavailability in F344 rat at 0.3 mg/kg administered as single dose by LC-MS/MS method; format: ADME, organism-based; conditions: in vivo; in short: as §1
[9] = AUClast in cynomolgus monkey at 10 mg/kg, iv administered as single dose by LC-MS/MS method; format: ADME, organism-based, Macaca fascicularis; design: time 0 - last, dose 10 mg/kg, route intravenous; conditions: plasma; in short: as §2
[10] = Half life in cynomolgus monkey at 1 mg/kg, iv administered as single dose by LC-MS/MS method; format: ADME, organism-based, Macaca fascicularis; design: dose 1 mg/kg, route intravenous; conditions: in vivo; in short: as §1
[11] = AUC (0 to infinity) in cynomolgus monkey at 1 mg/kg, iv administered as single dose by LC-MS/MS method; format: ADME, organism-based, Macaca fascicularis; design: time infinity, dose 1 mg/kg, route intravenous; conditions: plasma; in short: as §2
[12] = AUC (0 to infinity) in F344 rat at 3 mg/kg, iv administered as single dose by LC-MS/MS method; format: ADME, organism-based; design: time infinity, dose 3 mg/kg, route intravenous; conditions: plasma; in short: as §2
[13] = AUClast in cynomolgus monkey at 3 mg/kg, iv administered as single dose by LC-MS/MS method; format: ADME, organism-based, Macaca fascicularis; design: time 0 - last, dose 3 mg/kg, route intravenous; conditions: plasma; in short: as §2
[14] = AUClast in cynomolgus monkey at 1 mg/kg, iv administered as single dose by LC-MS/MS method; format: ADME, organism-based, Macaca fascicularis; design: time 0 - last, dose 1 mg/kg, route intravenous; conditions: plasma; in short: as §2
[15] = AUClast in F344 rat at 3 mg/kg, po administered as single dose by LC-MS/MS method; format: ADME, organism-based; design: time 0 - last, dose 3 mg/kg, route oral; conditions: plasma; in short: as §2
[16] = Drug excretion in cynomolgus monkey urine at 3 mg/kg, po administered as single dose after 0 to 336 hrs by scintillation counting method; format: ADME, organism-based, Macaca fascicularis; design: dose 3 mg/kg, route oral; conditions: in vivo
[17] = Drug excretion in cynomolgus monkey feces at 3 mg/kg, po administered as single dose after 0 to 48 hrs by scintillation counting method; format: ADME, organism-based, Macaca fascicularis; design: dose 3 mg/kg, route oral; conditions: in vivo
In short: (§4)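 Fasted cynomolgus monkeys (n = 4) received [14C]-labelled drug at 3 mg/kg, iv via saphenous vein (191 µCi/kg) or orally by stomach catheter (156.5 µCi/kg). Urine, feces and water cage-wash were collected to 336 h. Samples were counted by liquid scintillation; feces were homogenized in 4-fold water. Results are % of dose, mean ± S.D.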

Rattus norvegicus [18] = experiment: Total drug excretion in bile duct cannulated F344 rat at 1 mg/kg, po administered as single dose after 0 to 48 hrs by scintillation counting method; format: ADME, organism-based; design: dose 1 mg/kg, route oral; conditions: in vivo
In short: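 Under ether anesthesia, the common bile duct of fasted F344 rats was cannulated. After recovery, rats received 1 mg/kg (41.9 µCi/kg) of the 14C-labelled compound iv or by oral gavage (n = 4). They were kept in Bollman cages, and bile was collected at 0–6, 6–24, 24–30 and 30–48 h at 4°C. Radioactivity was measured by liquid scintillation counting as % of dose.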

[19] = Drug excretion in cynomolgus monkey feces at 3 mg/kg, iv administered as single dose after 0 to 48 hrs by scintillation counting method; format: ADME, organism-based, Macaca fascicularis; design: dose 3 mg/kg, route intravenous; conditions: in vivo; in short: as §4
[20] = Drug distribution in F344 rat cecum at 1 mg/kg, po administered as single dose after 2 hrs by scintillation counting method; format: ADME, organism-based, Caecum; design: dose 1 mg/kg, route oral; conditions: in vivo
In short: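 [14C]-labelled drug (1 mg/kg, 42.4 µCi/kg) was given orally to fasted F344 rats (148–168 g, n = 3). Contents of stomach, duodenum+jejunum, ileum and cecum were washed out with water at 0.5–8 h, homogenized, solubilized and counted by liquid scintillation. Results are % of dose, mean ± S.D.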

[21] = Drug metabolism in rat intestinal […] S9 fractions at 0.42 uCi/ml assessed as metabolite formation in presence of NADPH after 1 hr at 37 degC by LC-MS/MS method; format: ADME, subcellular; conditions: s9, 1 h
[22] = Drug excretion in F344 rat feces at 1 mg/kg, iv administered as single dose after 0 to 48 hrs by scintillation counting method; format: ADME, organism-based; design: dose 1 mg/kg, route intravenous; conditions: in vivo
In short: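 Fasted F344 rats (152–156 g iv via tail vein; 154–159 g oral; n = 4) received [14C]-labelled drug at 1 mg/kg (41.9 µCi/kg). Animals were kept in metabolic cages; urine and feces were collected to 168 h, and expired CO2 was trapped in 2-aminoethanol/2-methoxyethanol (1:1) to 48 h. Samples were counted by liquid scintillation (feces homogenized). Results are % of dose, mean ± S.D.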

Rattus norvegicus [23] = experiment: Total drug excretion in F344 rat at 1 mg/kg, po administered as single dose after 0 to 168 hrs by scintillation counting method; format: ADME, organism-based; design: dose 1 mg/kg, route oral; conditions: in vivo
In short: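 Fasted F344 rats (n = 4) received [14C]-labelled drug at 1 mg/kg (41.9 µCi/kg), iv via tail vein or oral. They were housed in metabolic cages. Urine and feces were collected to 168 h, and expired CO2 was trapped in 2-aminoethanol/2-methoxyethanol to 48 h. Radioactivity was counted by liquid scintillation, feces after homogenization. Results are % of dose.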

Plasma = experiment: Drug metabolism in po dosed monkey plasma by LC-MS/MS method; conditions: cynomolgus monkey, in vivo

bioavailability [1]: 2.33% | AUC(0-t) [2]: 15 ng·h/mL | clearance [3]: 2.73 mL/min/kg | half-life [4]: 14.6 h | clearance [5]: 2.84 mL/min/kg | clearance [6]: 2.55 mL/min/kg | AUC(0-inf) [7]: 4930 ng·h/mL | bioavailability [8]: 2.44% | AUC(0-t) [9]: 74300 ng·h/mL | half-life [10]: 21.4 h | AUC(0-inf) [11]: 5890 ng·h/mL | AUC(0-inf) [12]: 18800 ng·h/mL | AUC(0-t) [13]: 18100 ng·h/mL | AUC(0-t) [14]: 5870 ng·h/mL | AUC(0-t) [15]: 324 ng·h/mL
SMILES: C[C@H]1O[C@@H](O[C@H]2[C@H](O)[C@@H](O)[C@@H](O[C@H]3[C@H](O)CN[C@@H]3CO)O[C@@H]2CO)[C@H](O)[C@@H](O)[C@@H]1O

Drug excretion [16]: 5.67% | Drug excretion [17]: 78.5% | Drug excretion (Rattus norvegicus [18]): 0.59% | Drug excretion [19]: 0.46% | Drug uptake [20]: 49.9% | Drug metabolism [21]: metabolite_not_detected | Drug excretion [22]: 15.66% | Drug excretion (Rattus norvegicus [23]): 97.94% | Drug metabolism (Plasma): metabolite_not_detected
SMILES: C[C@H]1O[C@@H](O[C@H]2[C@H](O)[C@@H](O)[C@@H](O[14C@H]3[14C@H](O)[14CH2]N[14C@@H]3[14CH2]O)O[C@@H]2CO)[C@H](O)[C@@H](O)[C@@H]1O
